Lipid droplet – inhibitors of hepatocyte lipid droplet formation, primary screen, imaging, high-throughput imaging, BODIPY stain; hit rate 0.4% among 240,000; inhibition, % at 6.5 µM; AML12 mouse hepatocytes, oleate lipid droplets;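 active = lipid droplet intensity inhibited by at least 50%, with more than 500 cells counted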
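Technique: fluorescence imaging, 20x objective, two fields per well / Assay system: AML12 hepatocytes (mouse) / Measure: % inhibition of lipid droplet signal / Doses: 6.5 µM single-point dosing / Incubation: overnight exposure / Reagent: 100 µM oleic acid challenge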
HGIII-sPLA2 inh – human group III sPLA2 inhibitors, primary screen, biochemical, QFRET, BODIPY PC-A2 liposome substrate; inhibition, % at 12.2 µM; hit rate 0.56% among 370,000; Group 3 secretory phospholipase A2 (Homo sapiens), Q9NZ20; QFRET BODIPY PC-A2 liposome hydrolysis, fluorescence;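 active = inhibition above mean plus 3 SD of compounds lying within the high and low control bounds, cut at about 19% in these data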;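 note: 0% = median of test compound wells and 100% = no enzyme DMSO wells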
Target sequence (Q9NZ20 whole entry, looked up): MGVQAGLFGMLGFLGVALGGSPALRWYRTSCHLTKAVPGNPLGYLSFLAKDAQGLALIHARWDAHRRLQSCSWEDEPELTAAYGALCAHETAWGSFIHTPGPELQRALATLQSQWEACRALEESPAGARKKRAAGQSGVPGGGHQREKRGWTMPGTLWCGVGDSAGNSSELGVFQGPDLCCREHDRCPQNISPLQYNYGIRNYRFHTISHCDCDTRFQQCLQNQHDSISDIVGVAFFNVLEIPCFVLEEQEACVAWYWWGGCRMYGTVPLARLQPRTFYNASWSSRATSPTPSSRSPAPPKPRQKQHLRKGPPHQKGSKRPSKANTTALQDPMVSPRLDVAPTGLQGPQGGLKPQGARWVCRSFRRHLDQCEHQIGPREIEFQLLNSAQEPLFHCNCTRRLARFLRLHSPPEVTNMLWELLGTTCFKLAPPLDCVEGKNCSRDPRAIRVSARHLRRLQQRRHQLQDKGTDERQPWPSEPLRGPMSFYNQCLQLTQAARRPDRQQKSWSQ
PfM18AAP inh – PfM18AAP inhibitors, malaria aminopeptidase, primary screen, biochemical, QFRET, recombinant enzyme. M18 aspartyl aminopeptidase (Plasmodium falciparum 3D7). inhibition, % at 7.35 µM. AID 1822, 2009. H-Glu-NHMec fluorogenic cleavage. hit rate 1.2% among 290,000;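 active = inhibition above the campaign mean inhibition over all tested compounds plus 3 SD, cut at about 28% in these data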;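 note: 0% = plate median of test compound wells and 100% = 2 mM ZnCl2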
Arr AP2 block – inhibitors of beta-arrestin/AP2 binding, primary screen, biochemical, GPCR trafficking, flow cytometry; beta-arrestin 1 C-terminal peptide binding to AP2 beta2-adaptin appendage (human); FITC-arrestin peptide / GST-AP2 beads; AP2 beta2 appendage carries R879A mutation; inhibition, % at 10 µM; hit rate 0.31% among 340,000; AID 504490, 2011;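 active = inhibition above a set limit, near 3 SD of compounds lacking own fluorescence, cut at about 54% in these data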;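 note: plate controls were DMSO wells for no effect and 5 µM unlabelled arrestin peptide for full effect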
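System: GST-tagged AP2 beta2-adaptin appendage (R879A) on 4 µm glutathione beads / Reagent: FITC-arrestin peptide, 50 nM / Detection: HyperCyt-sampled flow cytometry, FL1 channel, ex 488/em 535 nm / Timing: 12 min plus 1 h, RT / Buffer or medium: PBS plus Tween 20 (0.05%) and BSA (0.1%)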
m5-HT2A agonist – mouse Htr2a agonists via beta-arrestin recruitment, primary screen, cell-based, luminescence; 5-hydroxytryptamine receptor 2A (Mus musculus), P35363; CHO-K1 mHTR2A beta-arrestin complementation; percent of 30 µM serotonin response; activation, % at 7.6 µM; hit rate 0.66% among 360,000; AID 624169, 2012;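 active = activation above a run cutoff, the mean activation of all tested compounds plus 3 SD, cut at about 14% in these data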;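 note: 0% = plate median of compound wells and 100% = 30 µM serotonin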
CendR NRP1 mod – modulators of CendR peptide binding to NRP-1, primary screen, biochemical, fluorescence polarization, uHTS; inhibition, % at 25 µM; FAM-RPARPAR peptide binding to NRP-1; Neuropilin-1 (Homo sapiens), O14786; hit rate 0.85% among 360,000;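 active = inhibition or corrected inhibition above about 18%, plus a signal ratio from 0.5 to 1.5, limit read from the data, passing the limit was not always enough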
* marks the source's active call; other numbers are inactive results; . = not tested or not shown. The list is not random: actives were taken first. Their share in the collection is about 3.3%.

SMILES	Lipid droplet	HGIII-sPLA2 inh	PfM18AAP inh	Arr AP2 block	m5-HT2A agonist	CendR NRP1 mod
COC(=O)c1cccc(NC(=S)NCCC2=CCCCC2)c1	.	-13.6	-6.3	1.6	-6.9	36.1*
CCOc1ccc(/C=N/N2C(C)CCCC2C)cc1OC (stereo not drawn)	.	10.2	8.3	3.1	0.0	-14.7
CC(C)n1cnc2c(NCc3ccc(S(N)(=O)=O)cc3)nc(NCc3ccc(S(N)(=O)=O)cc3)nc21	25.1	-3.8	.	-4.0	3.3	32.5*
CC(C)Oc1ccc(CN2CCC2(C)C(=O)Nc2ccc(Cl)c(Cl)c2)cc1 (stereo not drawn)	.	-3.1	.	.	-2.3	2.2
CCn1c(SCC(=O)NNC(=S)Nc2ccccc2)nnc1-c1ccc(Cl)cc1	25.4	17.4	15.0	11.8	-2.2	-3.9
C[C@H]1C[C@@H]2[C@H]([C@@H](O)C[C@@]3(C)[C@H]2CC[C@]3(O)C(=O)CO)[C@@]2(C)C=CC(=O)C=C12	-5.3	-4.2	-8.7	3.2	18.2*	-2.4
Cn1c(NC(=O)c2ccccc2)nc(Cc2ccccc2)c1-c1ccccc1	.	18.9	.	.	.	.
Cc1ccsc1C(=O)N1CCCC(CO)(Cc2ccccc2F)C1 (stereo not drawn)	.	-7.3	3.0	-17.5	-1.2	20.9*
CN(C)c1ccc(/C=C/c2ccc3c4ccccc4ccc3[n+]2-c2ccccc2)cc1	-60.8	43.8*	3.2	38.9	-2.5	-78.3
CCOC(=O)[C@]12CCCCC/C=C\1N(CCc1ccc(Cl)cc1)C(=O)[C@H]2CC(=O)NCCc1ccccc1OC	.	-17.0	.	.	.	.
CN(c1ccccc1)S(=O)(=O)c1cccc(NC(=O)CSc2nncn2C)c1	-5.3	12.6	1.7	-0.8	-2.2	23.5*
O=C(OCc1ccccc1)N1C[C@H](O)[C@H](O)C[C@@H]1c1c(Cl)cccc1Br	.	-11.0	.	.	-1.0	19.5*
Oc1ccc(Nc2ncnc3c2oc2ccccc23)cc1	-4.2	4.9	-25.2	5.9	-4.2	-3.4
C=CCn1c2ccccc2c(=O)c2cc(C#Cc3ccsc3)ccc21	-2.4	.	6.6	.	.	.
COc1cc(/C=C2/C(=N)N3N=C(CC(=O)N4CCOCC4)SC3=NC2=O)ccc1OCc1ccc(F)cc1	-13.4	-21.3	-4.3	-5.8	3.0	-46.1
O=C1CN(S(=O)(=O)c2cc(Cl)ccc2Cl)c2ccccc2N1	-2.1	-2.1	-13.7	7.0	-3.6	21.6*
CCOc1ccc(C(=O)NCC(=O)NCCSc2ccc(Br)cc2)cc1OCC	.	-20.4	.	3.5	-2.4	23.3*
Cc1nnsc1C(=O)NNc1ccc(C(C)C)cc1	-4.7	3.7	3.4	-9.3	4.6	-7.2
O=P(c1ccccc1)(c1ccccc1)c1ccccc1C(Br)Br	.	5.9	.	.	-1.3	27.9*
COc1ccc(NC(=O)C(C)Sc2ccccc2)cc1 (stereo not drawn)	10.1	2.8	-3.2	-5.8	2.4	42.4*
C=CCCC(=O)N1C[C@H]2CON(C)[C@H]2C[C@H]1c1cccc(Oc2ccccc2)c1	.	-1.7	.	.	-1.0	7.9
CCOC(=O)c1c(C)[nH]c(C(=O)OCc2ccccc2)c1C	-20.3	-14.0	-13.5	30.4	-1.5	2.8
CC1CCN(C(=O)c2nc[nH]c2C(=O)N2CCc3ccccc3C2)CC1	.	1.1	.	-6.5	-0.1	28.8*
O=C(NCCc1c[nH]c2ccccc12)OCc1cn(-c2ccc(F)cc2F)nn1	.	-81.9	.	.	.	.
COC(=O)[C@@]12CCCCN1[C@H](c1ccc(-c3ccc4c(c3)OCO4)cc1)[C@H]1C(=O)N(C)C(=O)[C@H]12	.	-6.5	.	4.3	-3.5	29.7*
Cc1ccccc1S(=O)(=O)N1[C@@H](c2ccc(Cl)cc2)C(C(=O)O)=CC[C@H]1c1ccc(Cl)cc1	.	-45.3	.	-8.9	10.2	-24.0
Cc1cc(C)c(S(=O)(=O)/N=C2/C=C(Sc3ncn[nH]3)C(=O)c3ccccc32)cc1C	-2.4	-20.1	39.9*	23.6	3.5	-5.0
O=C(COC(=O)Cc1n[nH]c(=O)c2ccccc12)Nc1c(Br)cc([N+](=O)[O-])cc1Br	.	3.3	.	-21.6	1.1	24.1*
CCOC(=O)c1cnc(-n2nc(C)cc2C)nc1Nc1ccc(OC)cc1	3.2	6.5	2.7	9.8	2.4	30.3*
